# Bioassay records: PubChem BioAssay, Sanford-Burnham Center for Chemical Genomics
# DNMT1 inh: blocks human DNA methyltransferase DNMT1. P26358. DNMT1 molecular beacon, Hinp1I cleavage, fluorescence. inhibition (reported as % activation of signal), % at 10 µM. 0.83% of 360,000 active. AID 588458; in the data active = inhibition above about 50%
# Scp-1 inhibitor: blocks human Scp-1 phosphatase activity | Q9GZU7 | Recombinant Scp1, phosphopeptide, malachite green phosphate absorbance | inhibition, % at 20 µM | 0.88% of 340,000 active | AID 493091;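 active = inhibition above about 50% at 20 µM, limit read from the data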
# Target sequence (Q9GZU7 76-261 limits assumed): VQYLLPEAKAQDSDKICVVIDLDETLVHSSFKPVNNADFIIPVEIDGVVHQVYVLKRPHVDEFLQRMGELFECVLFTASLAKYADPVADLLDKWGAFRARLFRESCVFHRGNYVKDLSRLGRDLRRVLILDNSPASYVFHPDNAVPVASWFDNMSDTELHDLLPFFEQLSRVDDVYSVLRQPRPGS
#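 Test system: SCP-1 phosphatase catalytic domain, residues 76-261; measured by: colorimetric phosphate reagent with accelerator and stabiliser, absorbance at 630 nm; timing: enzyme reaction 45 min at room temperature, colour 5 min, stabilisation 30 min; also added: Phosphorylated 17-residue peptide substrate; compound dosing: one concentration, 20 µM, with 1.0% DMSO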
# SUMO1-SIM PPI: modulators of human SUMO1-mediated protein-protein interactions; P63165; SUMO1 binding to a labelled peptide, TR-FRET, 1 h; inhibition, % at 20 µM; 0.33% of 360,000 active; AID 602429; in the data active = inhibition above about 37%
# Target sequence (P63165 whole entry, looked up): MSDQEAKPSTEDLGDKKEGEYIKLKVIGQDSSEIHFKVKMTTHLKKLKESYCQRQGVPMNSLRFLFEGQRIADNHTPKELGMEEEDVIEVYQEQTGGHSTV
# NadD block: blocks S. aureus nicotinate mononucleotide adenylyltransferase. 0.78% of 360,000 active. AID 602399. inhibition, % at 20 µM. purified NadD enzyme, colorimetric absorbance read-out; in the data active = inhibition above about 26%
# LMPTP block: LMPTP (human) inhibition; P24666; recombinant LMPTP-A, OMFP fluorogenic substrate, fluorescence intensity; inhibition, % at 20 µM; 0.22% of 360,000 active; AID 651560;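 active = compounds that cut the enzyme signal by at least half of the control window in the single-dose screen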
# Target sequence (P24666 whole entry, looked up): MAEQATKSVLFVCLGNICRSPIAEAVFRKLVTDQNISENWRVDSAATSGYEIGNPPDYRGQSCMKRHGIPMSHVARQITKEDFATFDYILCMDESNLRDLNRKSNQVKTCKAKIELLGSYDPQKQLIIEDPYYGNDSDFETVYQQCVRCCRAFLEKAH
#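 Test system: LMPTP-A, protein tyrosine phosphatase of low molecular weight; Input: 0.625 nM enzyme; Incubation: 50 min dark incubation at room temperature; Signal: endpoint fluorescence intensity from OMFP dephosphorylation; Read-out basis: % inhibition versus control wells.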
# STEP block: inhibitors of human striatal-enriched phosphatase STEP; recombinant STEP, OMFP fluorogenic substrate, fluorescence; inhibition, % at 20 µM; 0.25% of 360,000 active; AID 588621;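 active = inhibition at 20 µM, scaled per plate between control wells, above about 37%, limit read from the data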
#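 Measure: Control-normalized % inhibition with plate pattern correction | Test system: STEP phosphatase, cell-free reaction | Medium: pH 6.0 Bis-Tris with DTT and Tween 20 | Technique: Fluorescence, 480/540 nm | Times: Reaction 20 min, ambient temperature | Doses: Single compound dose of 20 µM, 1% DMSO final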
# NadD conf: NadD (S. aureus) inhibition, single concentration confirmation; shares compounds with NadD block; purified S. aureus NadD, colorimetric enzyme assay; inhibition, % at 20 µM; 13% of 2,000 active; in the data active = inhibition mostly above about 42%, no sharp cut-off; inactive = mostly below about 42%
# Numbers stand for hits; i = inactive; nt = no result shown. An excerpt weighted towards active compounds, which were near 2.4% of everything screened.
SMILES,DNMT1 inh,Scp-1 inhibitor,SUMO1-SIM PPI,NadD block,LMPTP block,STEP block,NadD conf
Nc1nc(N)c(C=Nc2ccc(Br)cc2)c(Nc2ccc(Br)cc2)n1,i,i,i,35.6,i,i,i
C1=C(c2ccccc2)Nc2ccccc2N=C1c1ccccc1,i,i,i,i,i,i,nt
O=C1C(c2ccncc2)N(CCC2=CCCCC2)C(=O)CN1C1CCCCC1 (stereo unspecified),i,i,i,i,i,i,nt
Cc1c([N+](=O)[O-])cc(S(=O)(=O)Nc2ccc(-c3ccc(N4CCCC4)nn3)cc2)cc1[N+](=O)[O-],i,i,i,57,i,i,i
CCn1ccc(C(=O)NC2C(=O)N3C(C(=O)O)=C(C)CSC23)n1 (stereo unspecified),i,i,i,i,i,i,nt
COC(=O)C1=C(C(=O)OC)[C@@H]2Nc3ccccc3[C@@]23C[C@@H](C(=O)OC)N(C(=O)c2cccs2)C3=N1,i,i,i,i,i,i,nt
Cc1ccc(S(=O)(=O)Nc2ccccc2C(=O)N2CCCCC2C)c(C)c1NS(C)(=O)=O (stereo unspecified),i,i,i,i,i,i,nt
O=C(COC(=O)c1c2c(nc3ccccc13)/C(=C/c1ccco1)CC2)NC1CCCC1,86.4,77.8,i,52.3,i,i,64.0
CCOc1ccccc1C(=O)NC(C(=O)Nc1cccnc1)C(C)C (stereo unspecified),i,i,i,i,i,i,nt
O=C(N/N=C/c1coc2ccccc2c1=O)c1ccncc1,i,i,i,i,i,i,nt
COc1ccc(C(=O)NNC(=S)NC(=O)c2cc(-c3ccccc3)nc3ccccc23)cc1,i,i,i,49,i,i,68
COc1ccc(-c2cc(C(=O)NNC(=S)NC(=O)c3c(-c4ccccc4)noc3C)[nH]n2)cc1,i,i,i,42,i,i,52
CCOc1cc(/C=N/Nc2nc(Nc3ccccc3)nc(N3CCCCC3)n2)ccc1OCC(=O)O,i,i,i,33,i,i,i
NC(=S)N/N=C/c1ccc(-c2cc(Cl)cc(Cl)c2)o1,i,i,i,38,i,i,i
COc1cc(C2C(C#N)=C(N)Oc3c2ccc2ccccc32)ccc1OCC(=O)Nc1cccc(C)c1 (stereo unspecified),i,i,i,30,i,i,i
O=C(c1cccc(S(=O)(=O)N2CCN(c3ccc(F)cc3)CC2)c1)N1CCCCCCC1,i,i,i,i,i,i,nt
NC(=O)c1c(NC(=O)COC(=O)c2ccc(S(=O)(=O)Nc3ccccc3)cc2)sc2c1CCCC2,i,i,i,35,i,i,i
COC(=O)c1ccc(CO/N=C/c2cccc([N+](=O)[O-])c2)cc1,i,i,i,i,i,i,nt
Cc1ccc(C)c(NC(=O)COC(=O)c2ccc(S(=O)(=O)N3CCCCC3)cc2)c1,i,i,i,31,i,i,i
Cc1ccc(C)c2nc3sc(C(=O)N4CCCc5ccccc54)c(N)c3cc12,i,i,i,32,i,i,i
Cc1cccc(NC(=O)CN2C(=O)CCSc3ccc(S(=O)(=O)N4CCOCC4)cc32)c1C,i,i,i,i,i,i,nt
COc1ccc(-c2ccc3[nH]c4c(c3c2)CCN2C[C@@H]([C@H](C)OC(=O)Nc3cc(Cl)cc(Cl)c3)[C@@H](N(C)C(=O)Nc3cc(Cl)cc(Cl)c3)C[C@@H]42)cc1,i,nt,i,38,i,i,i
CCOc1ccc(CCN2C(=S)N([C@@H](Cc3ccccc3)CN3CCC[C@@H]3CN3C(=S)NC[C@@H]3Cc3ccc(O)cc3)C[C@@H]2CC(C)C)cc1,i,nt,i,31,i,i,i
NS(=O)(=O)c1ccc(N2CCN(C(=O)C3COc4ccccc4O3)CC2)nc1 (stereo unspecified),i,i,i,i,i,i,nt
CCOc1ccc(-c2nnc(NC(=O)c3ccc(OCC(C)C)c(OC)c3)o2)cc1,i,i,i,37,i,i,i
SMILES,DNMT1 inh,Scp-1 inhibitor,SUMO1-SIM PPI,NadD block,LMPTP block,STEP block,NadD conf
CCNCc1ccccc1OCc1ccccc1,i,i,i,i,i,i,nt
O=C(/C=C/c1ccc2ccccc2n1)c1cc(Cl)ccc1O,i,i,i,33,i,i,i
COc1cc(/C=C2\SC(=O)N(c3cccc(Cl)c3)C2=O)cc([N+](=O)[O-])c1O,70.5,56.2,i,26.2,82.2,97.6,i
COc1ccc(S(=O)(=O)N(C)C[C@@H]2OCCCC[C@H](C)Oc3ccc(NC(=O)Nc4ccc(C(F)(F)F)cc4)cc3C(=O)N([C@H](C)CO)C[C@H]2C)cc1,i,nt,i,30,i,i,i
COc1ccc(-n2c(SCC(=O)NCC3CCCO3)nc3c(c2=O)SC(C)C3)cc1 (stereo unspecified),i,i,i,i,i,i,nt
CC1(C)CN(c2ccccc2)C(=O)[C@H]1CC(=O)Nc1ccccc1,i,nt,i,i,i,i,nt
CCCCCCc1cc2cc(S(=O)(=O)c3ccc(Cl)cc3)c(=O)oc2cc1O,i,i,i,36.5,i,i,i
CN(C)CCCNCCCCNC(=O)/C=N/O,i,i,i,i,i,i,nt
COc1ccc(C2C=C(C34CC5CC(CC(C5)C3)C4)NC(=S)N2)cc1OC (stereo unspecified),i,i,i,29,i,i,i
CN(CCO)c1cccc2c1S(=O)(=O)N[C@@H](Cc1ccccc1)CO2,nt,nt,i,i,i,nt,nt
CC1Nc2ncnc(N3CCN(c4ccccc4)CC3)c2N(Cc2ccc(Cl)cc2)C1=O (stereo unspecified),i,i,i,i,i,i,nt
COc1cccc2cc(/C(C)=N/Nc3nc(-c4cc(C)ccc4C)cs3)c(=O)oc12,i,i,i,34,i,i,i
N#Cc1ccc(NC(=O)COC(=O)CCc2nc3ccccc3c(=O)[nH]2)cc1,i,i,i,i,i,i,nt
C[C@H]1CN([C@@H](C)CO)C(=O)c2cc(C#CCC3CCCC3)cnc2O[C@@H]1CN(C)C(=O)CC1CC1,i,nt,i,i,i,i,nt
CCC/C=C/c1ccc(CN2C(CC(C)C)C(=O)N(Cc3cn(Cc4ccco4)nn3)CCS2(=O)=O)cc1 (stereo unspecified),i,nt,i,i,i,i,nt
O=C(COC(=O)c1ccc[nH]c1=O)NC1CCCc2ccccc21 (stereo unspecified),i,i,i,i,i,i,nt
